Source: PubChem BioAssay AID1136 (Sanford-Burnham Center for Chemical Genomics, 2008)
The whole screen tested about 200,000 compounds, of which fewer than 10 were called active.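 How the source made its calls: active means activation factor at least 2 at 20 µM; inactive means the rest.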 A selection follows.

target: Alkaline phosphatase, tissue-nonspecific isozyme (Homo sapiens) (UniProt P05186); test: TNAP activators at high phosphate acceptor level, primary screen, biochemical, luminescence, uHTS (AID 1136); conditions: purified TNAP, CDP-star luminescence, 1 M DEA, 30 min; at 20 µM; hits give high values; 0 = EDTA background, 1 = DMSO-only activity
Sequence (P05186 whole entry, looked up): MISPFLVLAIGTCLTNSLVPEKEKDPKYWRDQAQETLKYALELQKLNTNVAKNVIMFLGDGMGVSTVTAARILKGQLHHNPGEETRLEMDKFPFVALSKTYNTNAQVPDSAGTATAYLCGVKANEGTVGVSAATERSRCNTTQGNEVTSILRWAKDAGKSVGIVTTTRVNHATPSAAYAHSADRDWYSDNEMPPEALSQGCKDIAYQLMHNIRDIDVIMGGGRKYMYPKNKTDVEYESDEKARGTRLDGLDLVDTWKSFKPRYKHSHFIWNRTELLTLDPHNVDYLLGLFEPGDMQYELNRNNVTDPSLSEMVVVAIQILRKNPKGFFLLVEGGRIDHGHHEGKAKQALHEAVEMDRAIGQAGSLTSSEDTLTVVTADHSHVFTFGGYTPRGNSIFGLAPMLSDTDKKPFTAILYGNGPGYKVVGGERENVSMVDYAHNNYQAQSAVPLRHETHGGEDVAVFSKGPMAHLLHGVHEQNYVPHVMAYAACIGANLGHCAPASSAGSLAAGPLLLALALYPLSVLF
Method in brief: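 Dosing: 20 µM single point. System: human TNAP. Amount: TNAP 1/800 final. Incubation: 30 min, room temperature. Read-out: TNAP activation factor scaled between EDTA and DMSO control wells. Signal: luminescence from CDP-star hydrolysis. Medium: 1 M DEA, pH 9.8, Mg2+, Zn2+. Control set: EDTA negative control, DMSO positive control.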

| Structure (SMILES) | activation factor |
| --- | --- |
| Cc1ccccc1-c1n[nH]c(=S)n1/N=C/c1ccc(-c2ccccc2Br)o1 | 0.9 (inactive) |
| COC(=O)c1ccc(-n2cnc3ccccc32)nc1 | 1 (inactive) |
| Cc1cccc(C)c1OCC(=O)NC(Cc1c[nH]c2ccccc12)C(=O)O (stereo not given) | 0.9 (inactive) |
| COC(=O)c1ccc(C(NC(=O)OCc2ccccc2)/C(C)=C/[C@@H](C)C(=O)NCc2ccc(OC)c(OC)c2)cc1 (stereo not given in full) | 1.1 (inactive) |
| O=C(O/N=C(/c1ccccc1)c1ccncc1)c1ccccc1[N+](=O)[O-] | 1.1 (inactive) |
| Cc1ccc(S(=O)(=O)NNC(=O)Nc2cccc3ccccc23)cc1 | 1 (inactive) |
| Cc1cc(C)cc(OCC(=O)Nc2ccc(S(=O)(=O)Nc3ccccn3)cc2)c1 | 1 (inactive) |
| N#CCOc1ccc(C2=NO[C@@H]3[C@@H]4C[C@@H]([C@H]5C(=O)N(c6ccc7c(c6)OCO7)C(=O)[C@@H]45)[C@H]23)cc1 | 1 (inactive) |
| Cc1ccc(NC(=S)N(CCN2CCCCC2)Cc2ccco2)cc1C | 1 (inactive) |
| O=C(Oc1cccc(O)c1)C1CCCCC1 | 1 (inactive) |
| COc1cc(OC)cc(-c2nnc(SCC(=O)Nc3ccc(C(=O)O)cc3)s2)c1 | 1 (inactive) |
| Cc1nnsc1C(=O)N/N=C/c1cccc(C(F)(F)F)c1 | 1 (inactive) |
| CCOC(=O)c1sc(=NC(=O)/C=C/c2cccs2)n(C)c1C | 1 (inactive) |
| Cc1nc([N+](=O)[O-])nn1C12CC3CC(CC(Br)(C3)C1)C2 | 1 (inactive) |
| Cc1ccc2[nH]c(C(=O)O)c(NC(=O)c3ccccc3[N+](=O)[O-])c2c1 | 1 (inactive) |
| Cc1ccc(S(=O)(=O)N(CC(=O)NN=C2CCN(C)CC2)c2ccc(F)cc2)cc1 | 1 (inactive) |
| O=C(CC(=O)N/N=C\c1cccc(Cl)c1Cl)NCc1ccccc1 | 1 (inactive) |
| CCc1ccc(CN(C)Cc2nc(Cc3ccccc3)no2)nc1 | 1.1 (inactive) |
| Cc1ccc(S(=O)(=O)CCC(=O)OCc2ccccc2)cc1 | 1 (inactive) |
| CC1(c2cccc([N+](=O)[O-])c2)CC(C)(C)N(C(=O)c2ccccc2)c2ccccc21 (stereo not given) | 1 (inactive) |
| O=C(N/N=C/c1ccc(OCC2COCCO2)cc1)c1ccc(Br)cc1 (stereo not given) | 1 (inactive) |
| O=C(CC12CC3CC(CC(C3)C1)C2)NCc1ccco1 | 1 (inactive) |
| CCC(C)(C)C1CCC(=NNC(=O)c2ccc(Br)o2)CC1 (stereo not given) | 1.1 (inactive) |
| CC(C)(C)NCc1cc(Br)ccc1OC1CCCC1 | 1 (inactive) |
| CCOc1ccc(C(=O)Nc2nccs2)cc1[N+](=O)[O-] | 1 (inactive) |
| C=CCc1ccc(OCC(O)CN2CCN(Cc3ccccc3)CC2)c(OC)c1 (stereo not given) | 1 (inactive) |
| CCOC(=O)c1ccccc1NC(=O)CSc1nc2ccccc2c(=O)[nH]1 | 1 (inactive) |

| Structure (SMILES) | activation factor |
| --- | --- |
| O=S(=O)(Nc1ncccn1)c1ccc(NS(=O)(=O)c2cccc(Cl)c2Cl)cc1 | 1 (inactive) |
| Cc1nc2c(C(=O)NCc3cccs3)cnn2c(C)c1Cc1ccc(F)cc1 | 1 (inactive) |
| CCOC(=O)c1sc(/N=C/C2=C(O)CC(C)(C)CC2=O)c(C(=O)OCC)c1C | 1 (inactive) |
| CC1=CC2=NC(=O)CC(C)(C(=O)N(CC(=O)NC(C)(C)C)Cc3ccccc3)N2C=C1 (stereo not given) | 1.1 (inactive) |
| CCN(CC(=O)NC1CCS(=O)(=O)C1)c1nc(-c2cccnc2)nc2ccccc12 (stereo not given) | 1 (inactive) |
| O=c1cc(CO)oc(C(Nc2cccc([N+](=O)[O-])c2)c2ccccn2)c1O (stereo not given) | 1 (inactive) |
| Cc1cc(C)n(-c2ccc(C(=O)O)cc2[N+](=O)[O-])n1 | 1 (inactive) |
| Cc1ccc(NC(=O)c2csc3c2CCCC3)cc1 | 1 (inactive) |
| CN(C)S(=O)(=O)c1ccc2oc(SCC(=O)Nc3ccccc3F)nc2c1 | 1 (inactive) |
| COc1ccc(C(=O)Nc2c(Cl)cc(Cl)cc2C(=O)N2CCC(C)CC2)cc1 | 1 (inactive) |
| O=C(Nc1ccc(C(=O)O)cc1)/C(=C/c1ccc([N+](=O)[O-])cc1)NC(=O)c1ccccc1 | 1 (inactive) |
| COc1ccc(NS(=O)(=O)c2cc(NC(=O)/C=C/c3cc(OC)c(OC)c(OC)c3)ccc2N2CCCCC2)cc1 | 1 (inactive) |
| O=C(CN1C2=NCCN2c2ccccc21)c1cccs1 | 1.1 (inactive) |
| CCN(CC)C(=O)Oc1ccc(OC(=O)N(CC)CC)cc1 | 1.1 (inactive) |
| CCCCN(CC)CCCNC(=O)c1ccc(CSc2nc3ccncc3[nH]2)cc1 | 1 (inactive) |
| [O-][n+]1c2c(nn1-c1ccc(Cl)c(Cl)c1)-c1nonc1CC2 | 1 (inactive) |
| Cc1ccc(C(=O)NC(=S)Nc2ccc(N3CCOCC3)cc2)cc1 | 1 (inactive) |
| Cc1ccc(O)c(-c2cc(C(=O)NCc3ccccc3)[nH]n2)c1 | 2.3 (active) |
| C=CCN(C(=O)c1cc(C)cc(C)c1)C1(C(=O)Nc2ccccc2)CCN(C(C)C)CC1 | 1 (inactive) |
| CN1CCN(CC(=O)Nc2cccc([N+](=O)[O-])c2)CC1 | 1 (inactive) |
| CN1CCN(/N=C/c2ccc(C#N)cc2)CC1 | 1 (inactive) |
| CCNC(=O)CC1C(=O)N(c2ccc(OC)cc2)C(=S)N1CCc1ccncc1 (stereo not given) | 1 (inactive) |
| N=C1C(c2nc3ccccc3[nH]2)=C(O)CN1NC(=O)c1c[nH]c2ccccc12 | 1.1 (inactive) |
| COc1cc(OC)nc(S(C)(=O)=O)n1 | 1 (inactive) |
| CCn1c(COc2ccccc2)nnc1SCC(=O)NCc1ccco1 | 1 (inactive) |
| CCc1ccccc1NC(=S)N(CCN1CCCCCC1)Cc1ccco1 | 1 (inactive) |
| CN(C)C(CNC(=O)c1ccc(S(=O)(=O)NCc2ccco2)cc1)c1ccccc1 (stereo not given) | 1 (inactive) |

| Structure (SMILES) | activation factor |
| --- | --- |
| CC(Oc1cccc(NC(=O)c2cccs2)c1)C(=O)c1ccccc1 (stereo not given) | 1 (inactive) |
| O=C(C1=C[C@H](c2coc3ccccc3c2=O)C[C@H](OCc2ccc(CO)cc2)O1)N1CCN(Cc2ccccc2)CC1 | 1 (inactive) |
| CCCCC(=O)NCc1ccc(F)cc1 | 1.1 (inactive) |
| CC(Sc1nncn1C)C(=O)Nc1cc(C(F)(F)F)ccc1N1CCOCC1 (stereo not given) | 1 (inactive) |
| C=CCN1C(=O)C(Cc2ccc(OCC)cc2)SC1=Nc1ccc(C(=O)O)cc1 (stereo not given) | 1 (inactive) |
| CN1CCN(c2ccc(NC(=O)c3ccc4c(c3)OCCO4)cc2Cl)CC1 | 1.1 (inactive) |
| CCCNS(=O)(=O)c1ccc(CCC(=O)N2CCCC2)cc1 | 1.1 (inactive) |
| O=C1CCC(CCC(=O)N2CCCC(C(=O)c3ccc(Cl)cc3)C2)=NN1 (stereo not given) | 1.1 (inactive) |
| CCOc1ccc(C(C)=O)cc1CSc1nnc(-c2ccncc2)n1CCOC | 1 (inactive) |
| Cc1cc(/C=C2/NC(=O)NC2=O)c(C)n1-c1cccnc1 | 1.1 (inactive) |
| Cc1ccc(C2(C(F)(F)F)N=C3Sc4cc(C)cc(C)c4N3C(=O)N2)cc1 (stereo not given) | 1 (inactive) |
| COc1ccc(Sc2nc(-c3ccccc3)ncc2OC)cc1 | 1 (inactive) |
| CCN(C(=O)c1ccc(Br)cc1)c1ccccc1 | 1 (inactive) |
| Cc1ccc(-n2cnc3ncnc(-c4ccccc4)c32)cc1 | 1.1 (inactive) |
| N#Cc1cnn2cc(CCN3CCOCC3)c(-c3ccc(F)cc3)nc12 | 1 (inactive) |
| COc1ccc(C(=O)Nc2ccc(NC(=O)C(C)C)nc2)cc1 | 1.1 (inactive) |
| CCCCN(CC)C(=S)Nc1ccc2nc3n(c(=O)c2c1)CCCCC3 | 1 (inactive) |
| Cc1cccc(N2CCN(c3ccc(C(N)=O)cc3[N+](=O)[O-])CC2)c1C | 1 (inactive) |
| O=C(COC(=O)CCCSc1nc2ccccc2[nH]1)Nc1ccc(Oc2ccccc2)cc1 | 1.1 (inactive) |
| Cn1cccc1/C=C1\SC(=O)N(CC(=O)Nc2ccc(F)cc2)C1=O | 1.1 (inactive) |
| Cc1ccc(CN(Cc2cccnc2)C(=S)Nc2cc(Cl)ccc2C)cc1 | 1.1 (inactive) |
| CCOc1ccc(C(=O)NCCCN2CCCC2=O)cc1 | 1 (inactive) |
| O=C1C2C3C=CC(C3)C2C(=O)N1c1ccc(-c2nc3ccccc3c(=O)o2)cc1 (stereo not given) | 1 (inactive) |
| CCN(CC)C(=O)C(=O)c1cn(CC(=O)NCc2ccc3c(c2)OCO3)c2ccccc12 | 1 (inactive) |
| CNC(=S)Nc1ccc([N+](=O)[O-])cc1 | 1 (inactive) |
| CCN(CC)c1ccc2c(Nc3ccccc3)c(C=O)c(=O)oc2c1 | 1 (inactive) |
| COc1ccc(OC)c(C2C3=C(N=c4s/c(=C\c5cccc(O)c5)c(=O)n42)c2ccccc2CC3)c1 (stereo not given) | 0.9 (inactive) |

| Structure (SMILES) | activation factor |
| --- | --- |
| Cc1cccc(NC(=O)/C=C/c2ccc3c(c2)OCO3)n1 | 1 (inactive) |
| COc1ccc(-c2[nH]ncc2CN(C)Cc2cccnc2)c(F)c1 | 1 (inactive) |
| CC(=O)N1CCc2cc(Br)cc(S(=O)(=O)CCC(=O)Nc3c(C)n(C)n(-c4ccccc4)c3=O)c21 | 1 (inactive) |
| Cn1ncc(N2CCN(S(=O)(=O)c3ccc(Br)cc3)CC2)c(Cl)c1=O | 1.1 (inactive) |
| O=C(NCc1cccnc1)c1cccc(-c2cc3ccccc3oc2=O)c1 | 1.1 (inactive) |
| CC(=O)c1ccc(NC(=O)c2ccc3c(Cl)c4c(nc3c2)CCCC4)cc1 | 1 (inactive) |
| Cc1cccc(Nc2nc3c(S(=O)(=O)c4ccccc4)nnn3c3ccccc23)c1C | 1.1 (inactive) |
| COc1ccc(C)cc1NC(=O)NCc1ccccn1 | 1 (inactive) |
| COc1ccc(NC(=O)c2sc(N)nc2-c2ccccc2)cc1 | 1 (inactive) |
| Cc1nc2sc3c(c2c(=O)n1NC(=O)CCl)CCCC3 | 1 (inactive) |
| Cc1[nH]c2ccccc2c1/C=C(/C#N)C(=O)NC(C)C | 1 (inactive) |
| O=C(NCc1nnc(SCC(=O)N2CCCc3ccccc32)o1)c1ccccc1F | 1 (inactive) |
| CCC(C)NC(=O)Cn1nc(C(F)(F)F)c2c1CCC2 (stereo not given) | 1.1 (inactive) |
| COc1ccccc1CN(C)C(=O)C1(c2ccc(Cl)cc2)CC1 | 1 (inactive) |
| COc1ccc(N2CCN(C(=O)CNS(=O)(=O)c3ccc(C)c(C)c3)CC2)cc1 | 1.1 (inactive) |
| O=C(O)c1ccc2c3c(cccc13)C(=O)N(OS(=O)(=O)c1ccccc1)C2=O | 1 (inactive) |
| CC(NC(=O)c1cccc2ccccc12)c1ccc2c(c1)CCCC2 (stereo not given) | 1 (inactive) |
| O=C(/C=C/c1ccc([N+](=O)[O-])cc1)NCCSCc1ccco1 | 1 (inactive) |
| O=C(CCNC(=O)c1ccc([N+](=O)[O-])cc1)Nc1ccccc1N1CCOCC1 | 1 (inactive) |
| COc1cc([N+](=O)[O-])ccc1NC(=O)CN1CCCC1 | 1 (inactive) |
| COc1ccc(-c2nn(-c3ccccc3)cc2CN2CCCO2)c(F)c1 | 1.1 (inactive) |
| O=C(/C=C/c1c(F)cccc1Cl)Nc1nn[nH]n1 | 1 (inactive) |
| Cc1ccc(S(=O)(=O)NC(=O)COc2ccccc2C)cc1 | 1 (inactive) |
| COc1ccc(C(=O)C[n+]2ccc(C)cc2)cc1 | 1.1 (inactive) |
